This is an account of results in ChEMBL document CHEMBL1130227, “(S)-homo-AMPA, a specific agonist at the mGlu6 subtype of metabotropic glutamic acid receptors” (J Med Chem, 1997).

As usually defined, the EC50 is the concentration that produces a half-maximal response. A lower EC50 goes with a more potent agent. Broadly, the IC50 is the concentration needed to halve the response being measured.

Metabotropic glutamate receptor 6, sequence (P35349 whole entry): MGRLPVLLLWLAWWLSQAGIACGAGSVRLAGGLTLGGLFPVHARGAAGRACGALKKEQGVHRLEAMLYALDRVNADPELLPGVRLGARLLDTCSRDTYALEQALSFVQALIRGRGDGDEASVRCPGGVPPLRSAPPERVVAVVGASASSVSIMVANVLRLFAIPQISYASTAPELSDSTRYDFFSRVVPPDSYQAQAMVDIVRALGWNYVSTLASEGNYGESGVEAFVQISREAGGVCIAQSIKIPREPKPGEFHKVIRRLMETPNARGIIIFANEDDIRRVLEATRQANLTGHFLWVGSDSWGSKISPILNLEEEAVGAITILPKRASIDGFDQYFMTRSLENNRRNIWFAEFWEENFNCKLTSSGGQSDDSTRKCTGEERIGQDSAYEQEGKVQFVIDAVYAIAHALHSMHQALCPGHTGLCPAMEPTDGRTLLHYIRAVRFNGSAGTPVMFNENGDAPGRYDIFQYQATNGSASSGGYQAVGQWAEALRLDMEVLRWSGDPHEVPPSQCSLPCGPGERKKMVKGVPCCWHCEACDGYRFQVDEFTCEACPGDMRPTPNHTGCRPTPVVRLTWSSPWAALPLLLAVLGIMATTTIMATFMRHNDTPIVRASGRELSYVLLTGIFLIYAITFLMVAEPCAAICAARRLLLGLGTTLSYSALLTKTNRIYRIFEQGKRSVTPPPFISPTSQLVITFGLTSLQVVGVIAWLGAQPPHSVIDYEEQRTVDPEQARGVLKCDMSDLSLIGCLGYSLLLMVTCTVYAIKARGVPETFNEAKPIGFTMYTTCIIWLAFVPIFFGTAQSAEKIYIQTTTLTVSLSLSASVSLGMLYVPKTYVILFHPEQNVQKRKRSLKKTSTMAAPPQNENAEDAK
Metabotropic glutamate receptor 1, sequence (P23385 whole entry): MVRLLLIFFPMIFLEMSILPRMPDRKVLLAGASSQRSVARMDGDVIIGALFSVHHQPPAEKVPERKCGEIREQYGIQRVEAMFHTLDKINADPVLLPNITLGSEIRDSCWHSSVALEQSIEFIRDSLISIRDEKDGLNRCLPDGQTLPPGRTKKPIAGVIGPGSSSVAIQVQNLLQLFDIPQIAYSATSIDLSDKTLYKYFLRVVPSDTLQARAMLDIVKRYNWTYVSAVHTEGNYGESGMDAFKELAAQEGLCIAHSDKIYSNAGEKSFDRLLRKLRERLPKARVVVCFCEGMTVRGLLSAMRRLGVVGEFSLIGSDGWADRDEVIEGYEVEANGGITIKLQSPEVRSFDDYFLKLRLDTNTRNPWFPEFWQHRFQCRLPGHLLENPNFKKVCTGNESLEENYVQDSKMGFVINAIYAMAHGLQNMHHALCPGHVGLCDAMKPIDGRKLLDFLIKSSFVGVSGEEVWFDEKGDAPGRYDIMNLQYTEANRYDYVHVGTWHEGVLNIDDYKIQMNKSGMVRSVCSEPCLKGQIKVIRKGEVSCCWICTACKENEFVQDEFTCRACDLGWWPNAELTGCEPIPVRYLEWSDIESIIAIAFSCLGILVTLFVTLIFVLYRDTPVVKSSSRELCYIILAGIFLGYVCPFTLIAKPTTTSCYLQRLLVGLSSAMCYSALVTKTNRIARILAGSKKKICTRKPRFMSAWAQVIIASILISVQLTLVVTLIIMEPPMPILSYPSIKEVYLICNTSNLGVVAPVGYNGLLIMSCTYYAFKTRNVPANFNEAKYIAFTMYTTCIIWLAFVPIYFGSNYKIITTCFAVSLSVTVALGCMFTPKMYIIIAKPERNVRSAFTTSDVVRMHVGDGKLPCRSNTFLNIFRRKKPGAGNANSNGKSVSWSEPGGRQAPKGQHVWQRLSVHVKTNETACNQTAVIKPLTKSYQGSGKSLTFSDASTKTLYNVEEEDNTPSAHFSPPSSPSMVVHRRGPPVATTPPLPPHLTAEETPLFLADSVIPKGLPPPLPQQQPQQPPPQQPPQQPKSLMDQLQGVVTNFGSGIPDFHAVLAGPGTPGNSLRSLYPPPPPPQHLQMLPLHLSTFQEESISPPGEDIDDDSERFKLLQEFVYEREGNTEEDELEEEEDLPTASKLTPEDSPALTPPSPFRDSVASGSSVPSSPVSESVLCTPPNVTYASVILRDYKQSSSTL
Metabotropic glutamate receptor 2, sequence (P31421 whole entry): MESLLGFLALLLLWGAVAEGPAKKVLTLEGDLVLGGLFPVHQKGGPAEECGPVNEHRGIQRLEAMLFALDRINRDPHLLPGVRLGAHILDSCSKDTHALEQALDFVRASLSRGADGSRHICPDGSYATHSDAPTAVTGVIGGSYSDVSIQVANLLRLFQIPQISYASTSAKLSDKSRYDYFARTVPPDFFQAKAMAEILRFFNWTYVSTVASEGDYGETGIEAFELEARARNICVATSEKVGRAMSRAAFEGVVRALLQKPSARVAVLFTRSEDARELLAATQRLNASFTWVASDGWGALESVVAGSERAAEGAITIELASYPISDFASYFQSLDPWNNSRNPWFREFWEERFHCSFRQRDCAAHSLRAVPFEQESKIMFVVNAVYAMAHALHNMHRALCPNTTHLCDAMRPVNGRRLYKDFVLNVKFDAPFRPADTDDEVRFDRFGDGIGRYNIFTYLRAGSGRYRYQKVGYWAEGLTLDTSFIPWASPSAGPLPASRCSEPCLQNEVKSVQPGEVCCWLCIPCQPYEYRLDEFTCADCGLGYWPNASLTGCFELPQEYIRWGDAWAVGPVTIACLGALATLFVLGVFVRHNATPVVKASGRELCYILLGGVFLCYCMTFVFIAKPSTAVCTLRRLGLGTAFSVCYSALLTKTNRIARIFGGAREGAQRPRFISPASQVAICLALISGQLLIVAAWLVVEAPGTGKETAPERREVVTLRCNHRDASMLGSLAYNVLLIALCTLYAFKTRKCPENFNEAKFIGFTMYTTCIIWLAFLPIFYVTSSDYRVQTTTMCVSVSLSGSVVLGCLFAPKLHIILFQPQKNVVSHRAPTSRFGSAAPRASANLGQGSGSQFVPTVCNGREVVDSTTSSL

One assay concerns the target Metabotropic glutamate receptor 6 (Rattus norvegicus, UniProt P35349). Put plainly: Effect on Metabotropic glutamate receptor 6. Put shortly: (§1)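 Stably transfected CHO cells (mGlu3, mGlu4a or mGlu6) incubated 10 min in PBS with ligand, 10 μM forskolin and 1 mM IBMX. cAMP measured by RIA; agonism taken as percent decrease of forskolin-induced cAMP versus control. For antagonism, 20 min preincubation with ligand in PBS/1 mM IBMX, then 10 min with ligand plus 30 μM (S)-Glu, forskolin and IBMX. EC50 ± SEM from at least two independent experiments in triplicate.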
`Cc1onc(O)c1CCC(N)C(=O)O` (stereo not given) displayed an EC50 of 82 µM.

The compound `N[C@H](CCCC(=O)O)C(=O)O` registered an EC50 of over 1000 µM.

Compound `Cc1o[nH]c(=O)c1CC[C@@H](N)C(=O)O` registered an EC50 of over 1000 µM.

Regarding `Cc1onc(O)c1CC[C@H](N)C(=O)O`, the midpoint of the response, the EC50, lay at 58 µM.

Take `N[C@@H](CCP(=O)(O)O)C(=O)O`: it took 0.57 µM to reach a half-maximal effect (EC50).

`N[C@@H](CCCC(=O)O)C(=O)O` [(S)-2-AMINOADIPIC ACID] displayed an EC50 of 140 µM.

The target in a further assay is Metabotropic glutamate receptor 2 (Rattus norvegicus, UniProt P31421). Put plainly: Effect on Metabotropic glutamate receptor 2. Put shortly:
(§2)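 Stably transfected CHO cells grown in DMEM with 2 mM glutamine, 1% proline and 10% dialyzed FCS, at 37 °C in 5% CO2. Cells seeded 2 days before assay. Ligand tested at 1 mM, both alone and with 30 μM (S)-Glu. Each experiment run at least twice in triplicate.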
In the case of `Cc1onc(O)c1CCC(N)C(=O)O` (stereo not given), the EC50 is over 1000 µM.

Take `N[C@H](CCCC(=O)O)C(=O)O`: the EC50 was over 1000 µM.

`Cc1o[nH]c(=O)c1CC[C@@H](N)C(=O)O`: the EC50 was over 1000 µM.

Compound `Cc1onc(O)c1CC[C@H](N)C(=O)O` had an EC50 of over 1000 µM.

`N[C@@H](CCP(=O)(O)O)C(=O)O`: it took 1000 µM to reach a half-maximal effect (EC50).

Turning to `N[C@@H](CCCC(=O)O)C(=O)O` [(S)-2-AMINOADIPIC ACID], the EC50 turned out to be 35 µM.

For the next assay, the target named is Metabotropic glutamate receptor 5 (Rattus norvegicus, UniProt P31424). The assay can be described thus: Effect on Metabotropic glutamate receptor 5. Put shortly:
as §2
In turn, `Cc1o[nH]c(=O)c1CC[C@@H](N)C(=O)O` registered an EC50 of over 1000 µM.

As for `Cc1onc(O)c1CC[C@H](N)C(=O)O`, the 50% effective concentration (EC50) was over 1000 µM.

Turning to `N[C@@H](CCP(=O)(O)O)C(=O)O`, the EC50 was over 1000 µM.

A further assay concerns the target Metabotropic glutamate receptor 1 (Rattus norvegicus, UniProt P23385). Put plainly: Effect on Metabotropic glutamate receptor 1. Put shortly:
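CHO cells stably expressing mGlu1a, plated two days before assay and labelled with [3H]inositol (2 μCi/mL) for 24 h. Ligand given in PBS–LiCl for 20 min; read-out is 3H mono-, bis- and tris-inositol phosphates separated by ion exchange, expressed as fold increase over control. For antagonism, a 20 min ligand preincubation was followed by ligand plus 30 μM (S)-Glu. At least two experiments, each in triplicate.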
Compound `Cc1onc(O)c1CCC(N)C(=O)O` (stereo not given) displayed an EC50 of over 1000 µM.

The compound `N[C@H](CCCC(=O)O)C(=O)O` returned an EC50 of over 1000 µM.

`Cc1o[nH]c(=O)c1CC[C@@H](N)C(=O)O` yielded an EC50 of over 1000 µM.

`Cc1onc(O)c1CC[C@H](N)C(=O)O`: the EC50 is over 1000 µM.

As to `N[C@@H](CCP(=O)(O)O)C(=O)O`, the EC50 was found to be 1000 µM.

For `N[C@@H](CCCC(=O)O)C(=O)O` [(S)-2-AMINOADIPIC ACID], the EC50 is over 1000 µM.

Another assay deals with Metabotropic glutamate receptor 3 (Rattus norvegicus, UniProt P31422). Put plainly: Effect on Metabotropic glutamate receptor 3. The method in brief: as §1
Metabotropic glutamate receptor 3, sequence (P31422 whole entry): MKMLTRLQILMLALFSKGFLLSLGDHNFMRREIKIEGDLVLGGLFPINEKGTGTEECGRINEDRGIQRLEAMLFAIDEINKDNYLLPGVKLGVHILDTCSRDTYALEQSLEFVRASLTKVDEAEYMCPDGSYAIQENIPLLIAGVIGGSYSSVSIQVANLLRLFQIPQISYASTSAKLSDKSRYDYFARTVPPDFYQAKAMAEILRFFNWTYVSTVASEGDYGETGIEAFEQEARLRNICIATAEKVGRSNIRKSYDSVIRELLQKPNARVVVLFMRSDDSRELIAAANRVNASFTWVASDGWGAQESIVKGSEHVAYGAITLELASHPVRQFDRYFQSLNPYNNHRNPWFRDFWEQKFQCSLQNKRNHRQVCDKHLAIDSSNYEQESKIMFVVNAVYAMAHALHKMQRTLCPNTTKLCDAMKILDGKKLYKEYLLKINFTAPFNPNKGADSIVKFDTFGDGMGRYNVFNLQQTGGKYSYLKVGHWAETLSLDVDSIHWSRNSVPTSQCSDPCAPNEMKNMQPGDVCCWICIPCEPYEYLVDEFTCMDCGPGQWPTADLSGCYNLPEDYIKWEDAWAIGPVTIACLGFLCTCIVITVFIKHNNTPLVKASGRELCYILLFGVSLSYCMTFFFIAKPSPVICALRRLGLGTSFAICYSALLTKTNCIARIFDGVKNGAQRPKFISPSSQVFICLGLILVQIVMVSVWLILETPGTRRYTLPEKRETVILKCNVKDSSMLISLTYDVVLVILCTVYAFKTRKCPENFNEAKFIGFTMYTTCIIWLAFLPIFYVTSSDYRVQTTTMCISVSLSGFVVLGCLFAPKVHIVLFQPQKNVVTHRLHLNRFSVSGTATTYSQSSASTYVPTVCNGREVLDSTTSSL
In turn, `Cc1o[nH]c(=O)c1CC[C@@H](N)C(=O)O` had an EC50 of over 1000 µM.

`Cc1onc(O)c1CC[C@H](N)C(=O)O` gave an EC50 of over 1000 µM.

The compound `N[C@H](CCC(=O)O)C(=O)O` [D-GLUTAMATE] registered a concentration for a half-maximal effect (EC50) of 9 µM.

For another assay, the target named is Metabotropic glutamate receptor 7 (Rattus norvegicus, UniProt P35400). The assay can be described thus: Effect on Metabotropic glutamate receptor 7. The method in brief:
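mGlu7-expressing CHO cells run in the forskolin (10 μM)/IBMX (1 mM) cAMP assay for 10 min, with cAMP measured by RIA as percent inhibition. Test ligand at 10 mM. For antagonism, 20 min preincubation, then ligand plus 1 mM (S)-AP4 as the agonist. Run at least twice in triplicate.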
In turn, `Cc1o[nH]c(=O)c1CC[C@@H](N)C(=O)O` displayed an EC50 of over 5000 µM.

In turn, `Cc1onc(O)c1CC[C@H](N)C(=O)O` returned an EC50 of over 5000 µM.

The compound `N[C@@H](CCP(=O)(O)O)C(=O)O` registered an EC50 of 252 µM.

With `N[C@H](CCC(=O)O)C(=O)O` [D-GLUTAMATE], the EC50 came to 5400 µM.

The target of the next assay is Metabotropic glutamate receptor 4 (Rattus norvegicus, UniProt P31423). The assay can be described thus: Effect on Metabotropic glutamate receptor 4. Put shortly: as §1
Metabotropic glutamate receptor 4, sequence (P31423 whole entry): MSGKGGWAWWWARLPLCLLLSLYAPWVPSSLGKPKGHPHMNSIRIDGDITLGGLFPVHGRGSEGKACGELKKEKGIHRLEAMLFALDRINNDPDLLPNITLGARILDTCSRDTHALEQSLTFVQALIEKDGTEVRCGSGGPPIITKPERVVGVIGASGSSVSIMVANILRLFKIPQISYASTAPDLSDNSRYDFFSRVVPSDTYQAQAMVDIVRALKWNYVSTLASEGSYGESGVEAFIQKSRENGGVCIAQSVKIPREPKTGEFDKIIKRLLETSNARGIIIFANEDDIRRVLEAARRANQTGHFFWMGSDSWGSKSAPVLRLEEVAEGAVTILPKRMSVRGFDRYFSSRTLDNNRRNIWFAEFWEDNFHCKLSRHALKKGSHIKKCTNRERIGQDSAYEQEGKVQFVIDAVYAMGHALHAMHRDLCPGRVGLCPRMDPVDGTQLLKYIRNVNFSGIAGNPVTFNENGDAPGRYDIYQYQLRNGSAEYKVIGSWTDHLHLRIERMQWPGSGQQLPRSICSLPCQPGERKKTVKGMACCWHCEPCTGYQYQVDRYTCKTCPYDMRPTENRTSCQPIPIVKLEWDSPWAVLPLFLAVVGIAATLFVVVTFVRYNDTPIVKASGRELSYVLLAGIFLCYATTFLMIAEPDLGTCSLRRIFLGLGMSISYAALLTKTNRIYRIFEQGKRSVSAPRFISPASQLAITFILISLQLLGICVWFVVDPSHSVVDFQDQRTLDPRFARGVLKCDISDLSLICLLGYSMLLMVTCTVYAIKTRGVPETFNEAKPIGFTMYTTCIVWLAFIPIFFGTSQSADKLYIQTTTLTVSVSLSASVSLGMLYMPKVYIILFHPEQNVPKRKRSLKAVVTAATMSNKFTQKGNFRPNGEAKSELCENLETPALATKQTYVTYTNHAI
As for `Cc1onc(O)c1CCC(N)C(=O)O` (stereo not given), the 50% effective concentration (EC50) was over 3000 µM.

Consider `Cc1o[nH]c(=O)c1CC[C@@H](N)C(=O)O`, for which the EC50 was over 1000 µM.

The compound `Cc1onc(O)c1CC[C@H](N)C(=O)O` yielded an EC50 of over 1000 µM.

`N[C@@H](CCP(=O)(O)O)C(=O)O`: a half-maximal response (EC50) required 0.91 µM.

`N[C@@H](CCCC(=O)O)C(=O)O` [(S)-2-AMINOADIPIC ACID] gave an EC50 of over 3000 µM.

With `N[C@H](CCC(=O)O)C(=O)O` [D-GLUTAMATE], the EC50 was found to be 12 µM.

The next assay has as its target Glutamate NMDA receptor. The assay can be described thus: Inhibitory activity against N-methyl-D-aspartate glutamate receptor. In kind it is protein-complex assay.
Compound `Cc1o[nH]c(=O)c1CC[C@@H](N)C(=O)O` returned an IC50 of 131 µM.
